Assay results: ChEMBL document CHEMBL1148742, “Structure-activity relationship of 2-oxoamide inhibition of group IVA cytosolic phospholipase A2 and group V secreted phospholipase A2” (2007)

What was measured:
Homo sapiens [1] = species on record: Homo sapiens; assay: Inhibition of GV sPLA2 at 0.091 mole fraction
Summary of the method: (§1)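 Recombinant human GV sPLA2, expressed in E. coli as inclusion bodies, sulfonated, refolded and purified (>90%). Enzyme (40 ng) in 50 mM Tris-HCl pH 8.0, 5 mM CaCl2, with mixed micelles of 100 µM 1-palmitoyl-2-[14C]palmitoyl PC and 400 µM Triton X-100, in 1% DMSO. Incubated 10-60 min at 40 °C; released [14C]-palmitic acid measured by modified Dole extraction. Inhibitor dose expressed as mole fraction.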

Homo sapiens [2] = species on record: Homo sapiens; assay: Inhibition of human GIVA cPLA2
Summary of the method: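 Pure native human GIVA cPLA2 (10 ng) in 100 mM HEPES pH 7.5, 80 µM CaCl2, 0.1 mg/mL fatty acid-free BSA, 2 mM DTT. Substrate was mixed micelles of 97 µM 1-palmitoyl-2-[14C]arachidonoyl PC, 3 µM PIP2 and 400 µM Triton X-100, in 1% DMSO. Incubated 10-60 min at 40 °C; [14C]-AA release measured by modified Dole assay and compared with DMSO-only control. XI(50) expressed as mole fraction of inhibitor over inhibitor plus substrate plus detergent.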

Homo sapiens [3] = species on record: Homo sapiens; assay: Inhibition of GV sPLA2 at 0.040 mole fraction; summary of the method: as §1
Homo sapiens [4] = species on record: Homo sapiens; assay: Inhibition of GV sPLA2 at 0.048 mole fraction; summary of the method: as §1
Rattus norvegicus [5] = assay: Antiinflammatory activity against carrageenan-induced paw edema in rat; assay type: functional
Summary of the method: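 Compound given ip at the same time as intradermal carrageenan into the rat paw; rats were euthanized after 3.5 h. Edema was taken as injected minus uninjected paw weight and expressed as percent inhibition versus controls. Four doses were used, each on two groups of five animals, averaged over two experiments. ED50 was derived from the four doses; Student's t-test was used.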

Rattus norvegicus [6] = assay: Analgesic activity in rat assessed as decrease in writhes at 0.0001 mmol/kg, ip; assay type: functional; design: scale not given: the % may be the effect or the level left
Summary of the method: (§2)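 Rat writhing test: compound given ip 30 min before ip acetic acid. Each animal's total writhes were compared with a vehicle-treated control group, and analgesic activity was expressed as percent decrease in writhes.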

Rattus norvegicus [7] = assay: Analgesic activity in rat assessed as decrease in writhes at 0.00005 mmol/kg, ip; assay type: functional; design: scale not given: the % may be the effect or the level left; summary of the method: as §2
Rattus norvegicus [8] = assay: Analgesic activity in rat assessed as decrease in writhes at 0.0165 mmol/kg, ip; assay type: functional; design: scale not given: the % may be the effect or the level left; summary of the method: as §2
Homo sapiens [9] = species on record: Homo sapiens; assay: Inhibition of GV sPLA2 at 0.02 mole fraction; summary of the method: as §1
Homo sapiens [10] = species on record: Homo sapiens; assay: Inhibition of GV sPLA2 at 0.01 mole fraction; summary of the method: as §1
Rattus norvegicus [11] = assay: Analgesic activity in rat assessed as decrease in writhes at 0.01 mmol/kg, ip; assay type: functional; design: scale not given: the % may be the effect or the level left; summary of the method: as §2
Rattus norvegicus [12] = assay: Analgesic activity in rat assessed as decrease in writhes at 0.008 mmol/kg, ip; assay type: functional; design: scale not given: the % may be the effect or the level left; summary of the method: as §2

Structure (SMILES) | inhibition (Homo sapiens [1]) [%] | XI50 (Homo sapiens [2]) | also measured
CCCCCCCCCCC(=O)C(=O)N[C@@H](CCC(=O)O)COC(=O)NCCCCCCCC | 60 | – | –
CCCCCCCC/C=C\CCCCCCCC(=O)C(=O)NCCCC(=O)OC | – | 0.012 | inhibition (Homo sapiens [3]): 24%
CCCCCCCCCCC(=O)C(=O)N[C@@H](CCC(=O)OC)COC(=O)NCCCCCCCC | – | 0.02 | –
CCCCCCCCCCC(=O)C(=O)N[C@@H](CCC(=O)O)C(=O)O | 15 | – | –
CCCCCCCCCCCCCC(=O)C(=O)N[C@@H](CCCC)CCCCC(=O)O | 22 | 0.013 | –
CCCCCCCCCCC(=O)C(=O)N[C@@H](CCCC)C(=O)O | 60 | – | –
CCCCCCC(=O)C(=O)NCCCC(=O)O | – | – | inhibition (Homo sapiens [4]): 27%
CCCCCCCC/C=C\CCCCCCCC(=O)C(=O)NCCCC(=O)O | – | 0.011 | ED50 (Rattus norvegicus [5]): 0.1 µmol/kg; Activity (Rattus norvegicus [6]): 53%
COC(=O)CCCNC(=O)C(=O)CCCCc1ccccc1 | 31 | – | –
CCCCCCC(=O)C(=O)N[C@H](CCC(=O)O)Cc1ccccc1 | 14 | – | –
CCCCCCCCCCCCCCC(=O)C(=O)NCCCC(=O)OC | 22 | – | –
CCCCCCCCCCCCCCC(=O)C(=O)N[C@@H](CCCC)CCCC(=O)O | – | 0.005 | ED50 (Rattus norvegicus [5]): 0.05 µmol/kg; Activity (Rattus norvegicus [7]): 71%
CCCCCCCCCCCCCCC(=O)C(=O)N[C@@H](CCC(=O)O)C(=O)NCCCCCCCCCC | 33 | 0.025 | ED50 (Rattus norvegicus [5]): 16.5 µmol/kg; Activity (Rattus norvegicus [8]): 11%
CCCCCCCCCCCCCCC(=O)C(=O)N[C@@H](CCCC)COC(=O)NCCCCCCCC | 20 | – | –
CCCCCCCCCCCCCCC(=O)C(=O)NCCCC(=O)O | – | 0.017 | –
O=C(O)CCCNC(=O)C(=O)CCCCc1ccccc1 | 27 | – | –
CCCCCCCCCCC(=O)C(=O)N[C@@H](CCC(=O)O)C(=O)NCC | 30 | – | –
CCCCCCCCCCCCCCCCNC(=O)C(=O)CC | 30 | – | –
CCCCCCCC/C=C\CCCCCCCCNC(=O)C(=O)CCCCCCCCCCCCCC | – | – | inhibition (Homo sapiens [9]): 37%
CCCCCCCCCCCCCC(=O)C(=O)N[C@@H](CCCC)CCC(=O)O | 30 | 0.01 | –
CCCCCCCC/C=C\CCCCCCCCNC(=O)C(=O)CCCCCC | – | – | inhibition (Homo sapiens [10]): 22%
CCCCCCCCCCC(=O)C(=O)N[C@@H](CCCC)CCCCC(=O)O | 22 | 0.025 | ED50 (Rattus norvegicus [5]): 10 µmol/kg; Activity (Rattus norvegicus [11]): 33%
CCCCCCCCCCC(=O)C(=O)N[C@H](CCC(=O)O)C(=O)NCC | 12 | – | –
CCCCCCCCCCCCCC(=O)C(=O)N[C@@H](CCCC)CCCC(=O)O | 26 | 0.005 | –
NC(=O)C(=O)CCCCc1ccccc1 | 45 | – | –
CCCCCCCCCCCCCCC(=O)C(=O)N[C@@H](CCCC)CCC(=O)O | – | 0.008 | ED50 (Rattus norvegicus [5]): 8 µmol/kg; Activity (Rattus norvegicus [12]): 65%
CCCCCCCCCCCCCC(=O)C(=O)N[C@@H](CCCC)CC(=O)O | – | 0.027 | –
COC(=O)CCCNC(=O)C(=O)CCCc1ccccc1 | 48 | – | –
O=C(O)CCCNC(=O)C(=O)CCCc1ccccc1 | 34 | – | –
CCCCCCCCCCC(=O)C(=O)N[C@@H](CCCC)CCC(=O)O | – | 0.009 | –
